Data reported in ChEMBL document CHEMBL3244325, “Diastereoisomeric N-tetrahydrofurfurylnoroxymorphones with opioid agonist--antagonist properties” (J Med Chem, 1977).

Assays:
[1] = Toxicity in sc dosed mouse; format: organism-based; details: in vivo
Summary of the method: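 Acute toxicity in mice, expressed as LD50 calculated by the Litchfield and Wilcoxon method.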

[2] = species on record: Mus musculus; experiment: Inhibition of morphine-induced analgesia in mouse by tail clip method; format: functional
Summary of the method: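 Mice dosed subcutaneously; morphine antagonism measured as suppression of morphine analgesia by a tail-clip-based procedure. AD50 in mg/kg estimated by graphical evaluation of log dose-response curves.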

[3] = system: Mus musculus; experiment: Analgesic activity in sc dosed mouse assessed as inhibition of phenylquinone-induced writhing; format: functional
[4] = system: Mus musculus; experiment: Ratio of LD50 in sc dosed mouse to ED50 in sc dosed mouse by writhing test
[5] = system: Mus musculus; experiment: Analgesic activity in sc dosed mouse by tail clip method; format: functional
[6] = system: Mus musculus; experiment: Analgesic activity in sc dosed mouse by hot plate method; format: functional
[7] = system: Mus musculus; experiment: Ratio of morphine hydrochloride ED50 to compound ED50 for sc dosed mouse assessed as inhibition of phenylquinone-induced writhing; format: functional

Compound	LD50 [1] [mg/kg]	AD50 [2] [mg/kg]	ED50 [3] [mg/kg]	Ratio LD50/ED50 [4]	ED50 [5] [mg/kg]	ED50 [6] [mg/kg]	Ratio ED50 [7]
CC(C)=CCN1CCC2(C)c3cc(O)ccc3CC1C2C.Cl (stereo not given) [PENTAZOCINE HYDROCHLORIDE]	220	8	1.4	–	–	–	–
Cl.O=C1CC[C@@]2(O)[C@H]3Cc4ccc(O)c5c4[C@@]2(CCN3C[C@@H]2CCCO2)[C@H]1O5	810	5	–	–	–	–	–
Cl.O=C1CC[C@@]2(O)[C@H]3Cc4ccc(O)c5c4[C@@]2(CCN3C[C@H]2CCCO2)[C@H]1O5	955	4	0.02	47750	200	1.9	25
C=CCN1CC[C@]23c4c5ccc(O)c4O[C@H]2C(=O)CC[C@@]3(O)[C@H]1C5.Cl [NALOXONE HYDROCHLORIDE]	286	0.03	–	–	–	–	–
C=CCN1CC[C@]23c4c5ccc(O)c4O[C@H]2[C@@H](O)C=C[C@H]3[C@H]1C5.Cl [NALORPHINE HYDROCHLORIDE]	560	1	0.5	–	–	–	–
CN1CC[C@]23c4c5ccc(O)c4O[C@H]2[C@@H](O)C=C[C@H]3[C@H]1C5.Cl [MORPHINE HYDROCHLORIDE]	–	–	0.5	–	11	1.2	–
